Experimental data taken from ChEMBL document CHEMBL4680077, “Differentiation of skeletal osteogenic progenitor cells to osteoblasts with 3,4-diarylbenzopyran based amide derivatives: Novel osteogenic agents” (Eur J Med Chem, 2016).
Calls of active or inactive are those of the source. No cut-off for these calls is given here.

Tests used:
Calvarial osteoblast [1] = experiment: Induction of osteoblast differentiation in mouse calvarial osteoblast assessed as increase in BMP-2 mRNA expression at 1 pM incubated for 48 hrs by qPCR analysis; format: functional, cell-based
Procedure, shortened: (§1)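 Calvarial osteoblasts were treated at 1 pM for 24 and 48 h. Total RNA was extracted with TRIzol, and cDNA was made from 2 µg RNA. qPCR ran 40 cycles for BMP-2, RUNX-2, OCN and collagen type 1, with normalization to GAPDH. Mean ± SEM of three independent experiments.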

[2] = Acute toxicity in Swiss albino mouse assessed as relative testes weight at 5 mg/kg, po measured after 7 days (reference value: 0.62 +/- 0.03 %); format: organism-based; conditions: in vivo, 168 h, time 7 day
[3] = Acute toxicity in Swiss albino mouse assessed as neutrophil count at 1000 mg/kg, po measured after 7 days (reference value: 41.50 +/- 4.08 %); format: organism-based; conditions: in vivo, 168 h, time 7 day
[4] = Acute toxicity in Swiss albino mouse assessed as malondialdehyde level at 50 mg/kg, po measured after 7 days (reference value: 0.14 +/- 0.01 nM/mg); format: organism-based; conditions: in vivo, 168 h, time 7 day
[5] = Acute toxicity in Swiss albino mouse assessed as haemoglobin level at 5 mg/kg, po measured after 7 days (reference value: 10.86 +/- 0.87 g/dL); format: organism-based; conditions: in vivo, 168 h, time 7 day
[6] = Clearance in Sprague-Dawley rat at 1 mg/kg, iv measured upto 24 hrs by LC-MS/MS analysis; format: ADME, organism-based; conditions: in vivo
Mus musculus [7] = experiment: In vivo osteogenic activity in ovariectomized BALB/c mouse assessed as decrease in serum CTx at 1 to 10 mg/kg, po via gavage administered for 30 days; format: functional, organism-based; conditions: dose 1-10 mg/kg, time 30.0 day
Procedure, shortened: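 Eight-week-old female balb/c mice were ovariectomized and dosed once daily by oral gavage at 1 or 10 mg kg-1 in vehicle (gum acacia in water) for 30 days; sham and Ovx vehicle groups served as controls. Serum CTx and osteocalcin were assayed in duplicate. n = 10 per group; mean ± SEM.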

[8] = Acute toxicity in Swiss albino mouse assessed as absolute uterus weight at 300 mg/kg, po measured after 7 days (reference value: 0.27+/- 0.07 g); format: organism-based; conditions: in vivo, 168 h, time 7 day
[9] = Acute toxicity in Swiss albino mouse assessed as relative ovary weight at 1000 mg/kg, po measured after 7 days (reference value: 0.07 +/- 0.02 %); format: organism-based; conditions: in vivo, 168 h, time 7 day
[10] = Acute toxicity in Swiss albino mouse assessed as relative lung weight at 300 mg/kg, po measured after 7 days (reference value: 0.70 +/- 0.08 %); format: organism-based; conditions: in vivo, 168 h, time 7 day
[11] = Acute toxicity in Swiss albino mouse assessed as absolute heart weight at 1000 mg/kg, po measured after 7 days (reference value: 0.12 g); format: organism-based; conditions: in vivo, 168 h, time 7 day
[12] = Acute toxicity in Swiss albino mouse assessed as absolute spleen weight at 300 mg/kg, po measured after 7 days (reference value: 0.17 +/- 0.03 g); format: organism-based; conditions: in vivo, 168 h, time 7 day
[13] = Initial concentration in Sprague-Dawley rat at 1 mg/kg, iv measured upto 24 hrs by LC-MS/MS analysis; format: ADME, organism-based; conditions: in vivo
[14] = Acute toxicity in Swiss albino mouse assessed as absolute testes weight at 300 mg/kg, po measured after 7 days (reference value: 0.15+/- 0.01 g); format: organism-based; conditions: in vivo, 168 h, time 7 day
[15] = Acute toxicity in Swiss albino mouse assessed as relative ovary weight at 50 mg/kg, po measured after 7 days (reference value: 0.07 +/- 0.02 %); format: organism-based; conditions: in vivo, 168 h, time 7 day
[16] = Acute toxicity in Swiss albino mouse assessed as eosinophil count at 50 mg/kg, po measured after 7 days (reference value: 6.34 +/- 1.04 %); format: organism-based; conditions: in vivo, 168 h, time 7 day
[17] = Half life in Sprague-Dawley rat at 1 mg/kg, iv measured upto 24 hrs by LC-MS/MS analysis; format: ADME, organism-based; conditions: in vivo
[18] = Acute toxicity in Swiss albino mouse assessed as WBC count per thousand/mm3 at 50 mg/kg, po measured after 7 days (reference value: 6.84 +/- 0.83 /mm3); format: organism-based; conditions: in vivo, 168 h, time 7 day
[19] = Acute toxicity in Swiss albino mouse assessed as body weight at 5 mg/kg, po measured on day 7 (reference value: 22.75 +/- 0.38 g); format: organism-based; conditions: in vivo, 168 h, time 7 day
Mus musculus [20] = experiment: In vivo osteogenic activity in ovariectomized BALB/c mouse assessed as increase in femur bone volume density at 1 to 10 mg/kg, po via gavage administered for 1 month by microCT imaging analysis; format: functional, organism-based; conditions: dose 1-10 mg/kg, time 1.0 months
Procedure, shortened: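 Ovariectomized female balb/c mice, 8 weeks old, 10 per group, received 1.0 or 10.0 mg kg-1 once daily by oral gavage (gum acacia vehicle) for 4 weeks, alongside sham and Ovx vehicle groups. Femurs were scanned by microCT. BV/TV, Tb.N and Tb.Sp were derived by the mean intercept length method. Mean ± SE.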

Calvarial osteoblast [21] = experiment: Induction of osteoblast differentiation in mouse calvarial osteoblast assessed as increase in ERalpha expression at 1 pM incubated for 48 hrs by Western blot analysis; format: functional, cell-based
Procedure, shortened: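 Calvarial osteoblasts at 60–70% confluence were treated ± compound for 48 h, with 100 pM E2 as positive control. Lysates (30 µg protein) were resolved on 10% SDS-PAGE, transferred to PVDF and probed for ER-α and ER-β with HRP secondaries and ECL detection. Bands were quantified by densitometry normalized to β-actin.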

[22] = Acute toxicity in Swiss albino mouse assessed as monocyte count at 300 mg/kg, po measured after 7 days (reference value: 12.58 +/- 2.86 %); format: organism-based; conditions: in vivo, 168 h, time 7 day
[23] = Acute toxicity in Swiss albino mouse assessed as triglycerides level at 300 mg/kg, po measured after 7 days (reference value: 58.51 +/- 10.82 mg/dL); format: organism-based; conditions: in vivo, 168 h, time 7 day
[24] = Acute toxicity in Swiss albino mouse assessed as haemoglobin level at 50 mg/kg, po measured after 7 days (reference value: 10.86 +/- 0.87 g/dL); format: organism-based; conditions: in vivo, 168 h, time 7 day
[25] = Acute toxicity in Swiss albino mouse assessed as relative uterus weight at 5 mg/kg, po measured after 7 days (reference value: 1.63 +/- 0.71 %); format: organism-based; conditions: in vivo, 168 h, time 7 day
[26] = Acute toxicity in Swiss albino mouse assessed as relative lung weight at 50 mg/kg, po measured after 7 days (reference value: 0.70 +/- 0.08 %); format: organism-based; conditions: in vivo, 168 h, time 7 day
[27] = Acute toxicity in Swiss albino mouse assessed as basophil count at 1000 mg/kg, po measured after 7 days (reference value: 1.50 +/- 0.29 %); format: organism-based; conditions: in vivo, 168 h, time 7 day
[28] = Acute toxicity in Swiss albino mouse assessed as relative liver weight at 1000 mg/kg, po measured after 7 days (reference value: 6.81 +/- 2.14 %); format: organism-based; conditions: in vivo, 168 h, time 7 day
[29] = Acute toxicity in Swiss albino mouse assessed as basophil count at 50 mg/kg, po measured after 7 days (reference value: 1.50 +/- 0.29 %); format: organism-based; conditions: in vivo, 168 h, time 7 day
Calvarial osteoblast [30] = experiment: Induction of osteoblast differentiation in mouse calvarial osteoblast assessed as increase in OCN mRNA expression at 1 pM incubated for 48 hrs by qPCR analysis; format: functional, cell-based; procedure, shortened: as §1
[31] = Acute toxicity in Swiss albino mouse assessed as relative uterus weight at 50 mg/kg, po measured after 7 days (reference value: 1.63 +/- 0.71 %); format: organism-based; conditions: in vivo, 168 h, time 7 day
[32] = Acute toxicity in Swiss albino mouse assessed as lymphocyte count at 300 mg/kg, po measured after 7 days (reference value: 37.97 +/- 1.80 %); format: organism-based; conditions: in vivo, 168 h, time 7 day

With `CCCCN(C)C(=O)CCCCOc1ccc([C@H]2c3ccc(OC)cc3OC(C)(C)[C@@H]2c2ccccc2)cc1` the Activity (Calvarial osteoblast [1]) was “Active”, the Activity [2] was 0.6% and the Activity [3] was 46.03%. For the same compound, the Activity [4] was 0.14 nM/mg, the Activity [5] was 12.94 g/dL and the clearance [6] was 18.4 mL/min/kg. The Activity (Mus musculus [7]) was “Active”, the Activity [8] was 0.33 g and the Activity [9] was 0.05%. For the same compound, the Activity [10] was 0.73%, the Activity [11] was 0.12 g and the Activity [12] was 0.13 g. The C0 at 24 h [13] was 610 ng/mL, the Activity [14] was 0.14 g and the Activity [15] was 0.33%. The Activity [16] was 6.99%, the half-life [17] was 3.52 h and the Activity [18] was 5.69 /mm3. For the same compound, the Activity [19] was 24.25 g, the Activity (Mus musculus [20]) was “Active” and the Activity (Calvarial osteoblast [21]) was “inactive”. The Activity [22] was 8.99%, the Activity [23] was 57.55 mg/dL and the Activity [24] was 13.14 g/dL. For the same compound, the Activity [25] was 1.77%, the Activity [26] was 0.84% and the Activity [27] was 1.75%. For the same compound, the Activity [28] was 5.28%, the Activity [29] was 0.5% and the Activity (Calvarial osteoblast [30]) was “Active”. It also gave an Activity [31] of 1.17% and an Activity [32] of 42.9%.
